Key:
MDA-MB-231 [1] = test: Antiproliferative activity against estrogen receptor deficient human MDA-MB-231 cells after 72 hrs by MTT assay; assay type: functional, cell-based; conditions: MDA-MB-231, 72 h
Summary of the method: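 MCF-7 grown in Eagle's MEM with 10% FBS, 2 mM L-glutamine, penicillin/streptomycin and 1% non-essential amino acids; MDA-MB-231 grown in DMEM with 10% FBS, 2 mM L-glutamine and penicillin/streptomycin. Seeded at 2.5 × 10⁴ cells/mL, 24 h at 37 °C. Ethanol-stock compound, 1 nM–100 μM, 72 h, ethanol 1% v/v vehicle. MTT at 1 mg/mL final, 2 h dark, 37 °C, DMSO solubilised. Viability vs untreated control. IC50 is mean of three experiments in triplicate.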

MDA-MB-231 [2] = test: Cell cycle arrest in estrogen receptor deficient human MDA-MB-231 cells assessed as accumulation at sub-G1 phase at 10 nM after 24 hrs using propidium iodide staining by flow cytometry relative to control; assay type: functional
Summary of the method: (§1)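 MDA-MB-231 cells in DMEM with 10% FBS and 2 mM L-glutamine, seeded at 18 × 10⁴ cells/mL. Exposed to test agent at the stated final concentration, or to 1% (v/v) ethanol vehicle, for 24, 48 or 72 h. Harvested by scraping and centrifugation, then RNase A treatment and propidium iodide DNA staining for at least 30 min at 37 °C. 10,000 cells per sample read at 488 nm by flow cytometry; mean ± SD of three experiments.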

MDA-MB-231 [3] = test: Cell cycle arrest in estrogen receptor deficient human MDA-MB-231 cells assessed as accumulation at sub-G1 phase at 100 nM after 24 hrs using propidium iodide staining by flow cytometry relative to control; assay type: functional; summary of the method: as §1
MDA-MB-231 [4] = test: Cell cycle arrest in estrogen receptor deficient human MDA-MB-231 cells assessed as accumulation at sub-G1 phase at 1 uM after 24 hrs using propidium iodide staining by flow cytometry relative to control; assay type: functional; summary of the method: as §1
MDA-MB-231 [5] = test: Cell cycle arrest in estrogen receptor deficient human MDA-MB-231 cells assessed as accumulation at sub-G1 phase at 100 nM after 48 hrs using propidium iodide staining by flow cytometry relative to control; assay type: functional; summary of the method: as §1
MDA-MB-231 [6] = test: Cell cycle arrest in estrogen receptor deficient human MDA-MB-231 cells assessed as accumulation at sub-G1 phase at 10 uM after 48 hrs using propidium iodide staining by flow cytometry relative to control; assay type: functional; summary of the method: as §1
MDA-MB-231 [7] = test: Cell cycle arrest in estrogen receptor deficient human MDA-MB-231 cells assessed as accumulation at sub-G1 phase at 100 nM after 72 hrs using propidium iodide staining by flow cytometry relative to control; assay type: functional; summary of the method: as §1
MDA-MB-231 [8] = test: Cell cycle arrest in estrogen receptor deficient human MDA-MB-231 cells assessed as accumulation at G1 phase at 100 nM after 24 hrs using propidium iodide staining by flow cytometry relative to control; assay type: functional; summary of the method: as §1
MDA-MB-231 [9] = test: Cell cycle arrest in estrogen receptor deficient human MDA-MB-231 cells assessed as accumulation at G1 phase at 1 uM after 24 hrs using propidium iodide staining by flow cytometry relative to control; assay type: functional; summary of the method: as §1
MDA-MB-231 [10] = test: Cell cycle arrest in estrogen receptor deficient human MDA-MB-231 cells assessed as accumulation at G1 phase at 100 nM after 48 hrs using propidium iodide staining by flow cytometry relative to control; assay type: functional; summary of the method: as §1
MDA-MB-231 [11] = test: Cell cycle arrest in estrogen receptor deficient human MDA-MB-231 cells assessed as accumulation at G1 phase at 10 uM after 48 hrs using propidium iodide staining by flow cytometry relative to control; assay type: functional; summary of the method: as §1
MDA-MB-231 [12] = test: Cell cycle arrest in estrogen receptor deficient human MDA-MB-231 cells assessed as accumulation at G1 phase at 100 nM after 72 hrs using propidium iodide staining by flow cytometry relative to control; assay type: functional; summary of the method: as §1
MDA-MB-231 [13] = test: Cell cycle arrest in estrogen receptor deficient human MDA-MB-231 cells assessed as accumulation at G1 phase at 1 uM after 72 hrs using propidium iodide staining by flow cytometry relative to control; assay type: functional; summary of the method: as §1
MDA-MB-231 [14] = test: Cell cycle arrest in estrogen receptor deficient human MDA-MB-231 cells assessed as accumulation at S phase at 10 uM after 24 hrs using propidium iodide staining by flow cytometry relative to control; assay type: functional; summary of the method: as §1
MDA-MB-231 [15] = test: Cell cycle arrest in estrogen receptor deficient human MDA-MB-231 cells assessed as accumulation at S phase at 10 nM after 48 hrs using propidium iodide staining by flow cytometry relative to control; assay type: functional; summary of the method: as §1
MDA-MB-231 [16] = test: Cell cycle arrest in estrogen receptor deficient human MDA-MB-231 cells assessed as accumulation at S phase at 100 nM after 48 hrs using propidium iodide staining by flow cytometry relative to control; assay type: functional; summary of the method: as §1
MDA-MB-231 [17] = test: Cell cycle arrest in estrogen receptor deficient human MDA-MB-231 cells assessed as accumulation at S phase at 100 nM after 72 hrs using propidium iodide staining by flow cytometry relative to control; assay type: functional; summary of the method: as §1
MDA-MB-231 [18] = test: Cell cycle arrest in estrogen receptor deficient human MDA-MB-231 cells assessed as accumulation at S phase at 10 uM after 72 hrs using propidium iodide staining by flow cytometry relative to control; assay type: functional; summary of the method: as §1
MDA-MB-231 [19] = test: Cell cycle arrest in estrogen receptor deficient human MDA-MB-231 cells assessed as accumulation at G2/M phase at 10 nM after 24 hrs using propidium iodide staining by flow cytometry relative to control; assay type: functional; summary of the method: as §1
MDA-MB-231 [20] = test: Cell cycle arrest in estrogen receptor deficient human MDA-MB-231 cells assessed as accumulation at G2/M phase at 100 nM after 24 hrs using propidium iodide staining by flow cytometry relative to control; assay type: functional; summary of the method: as §1
MDA-MB-231 [21] = test: Cell cycle arrest in estrogen receptor deficient human MDA-MB-231 cells assessed as accumulation at G2/M phase at 1 uM after 24 hrs using propidium iodide staining by flow cytometry relative to control; assay type: functional; summary of the method: as §1
MDA-MB-231 [22] = test: Cell cycle arrest in estrogen receptor deficient human MDA-MB-231 cells assessed as accumulation at G2/M phase at 10 uM after 48 hrs using propidium iodide staining by flow cytometry relative to control; assay type: functional; summary of the method: as §1
MDA-MB-231 [23] = test: Cell cycle arrest in estrogen receptor deficient human MDA-MB-231 cells assessed as appearance of polyploidy at 100 nM after 24 hrs using propidium iodide staining by flow cytometry relative to control; assay type: functional
Summary of the method: (§2)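 MDA-MB-231 cells seeded at 18 × 10⁴ cells/mL and exposed to 1% (v/v) ethanol vehicle or compound at final concentrations (10 nM, 100 nM, 10 µM at all times; 1 µM also at 24 and 72 h). Cells harvested after 24, 48 or 72 h and treated with RNase A and propidium iodide for at least 30 min at 37 °C. 10,000 cells read at 488 nm by flow cytometry. Percent cells per phase reported, including polyploid; mean ± SD of three experiments.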

MDA-MB-231 [24] = test: Cell cycle arrest in estrogen receptor deficient human MDA-MB-231 cells assessed as appearance of polyploidy at 1 uM after 24 hrs using propidium iodide staining by flow cytometry relative to control; assay type: functional; summary of the method: as §1
MDA-MB-231 [25] = test: Cell cycle arrest in estrogen receptor deficient human MDA-MB-231 cells assessed as appearance of polyploidy at 10 nM after 72 hrs using propidium iodide staining by flow cytometry relative to control; assay type: functional; summary of the method: as §1
MDA-MB-231 [26] = test: Cell cycle arrest in estrogen receptor deficient human MDA-MB-231 cells assessed as appearance of polyploidy at 100 nM after 72 hrs using propidium iodide staining by flow cytometry relative to control; assay type: functional; summary of the method: as §2
MDA-MB-231 [27] = test: Cell cycle arrest in estrogen receptor deficient human MDA-MB-231 cells assessed as appearance of polyploidy at 10 uM after 72 hrs using propidium iodide staining by flow cytometry relative to control; assay type: functional; summary of the method: as §2

Q: How did the IC50 (MDA-MB-231 [1]) turn out when `COc1ccc(C2CC(=O)N2c2cc(OC)c(OC)c(OC)c2)cc1O` (configuration not stated) was run?
A: 54 nM

Q: And the Activity (MDA-MB-231 [2])?
A: 3.72%

Q: What about the Activity (MDA-MB-231 [3]) of the same molecule?
A: 4.88%

Q: And the Activity (MDA-MB-231 [4])?
A: 7.08%

Q: And the Activity (MDA-MB-231 [5])?
A: 37.5%

Q: And the Activity (MDA-MB-231 [6])?
A: 51.27%

Q: What about the Activity (MDA-MB-231 [7]) of the same molecule?
A: 63.1%

Q: And the Activity (MDA-MB-231 [8])?
A: 18.95%

Q: And the Activity (MDA-MB-231 [9])?
A: 19.22%

Q: What about the Activity (MDA-MB-231 [10]) of the same molecule?
A: 10.76%

Q: What about the Activity (MDA-MB-231 [11]) of the same molecule?
A: 14.44%

Q: What about the Activity (MDA-MB-231 [12]) of the same molecule?
A: 13.9%

Q: And the Activity (MDA-MB-231 [13])?
A: 14.29%

Q: What about the Activity (MDA-MB-231 [14]) of the same molecule?
A: 3.72%

Q: And the Activity (MDA-MB-231 [15])?
A: 13.36%

Q: And the Activity (MDA-MB-231 [16])?
A: 8.9%

Q: And the Activity (MDA-MB-231 [17])?
A: 5.34%

Q: What about the Activity (MDA-MB-231 [18]) of the same molecule?
A: 9.66%

Q: What about the Activity (MDA-MB-231 [19]) of the same molecule?
A: 25.61%

Q: And the Activity (MDA-MB-231 [20])?
A: 59.43%

Q: And the Activity (MDA-MB-231 [21])?
A: 63.16%

Q: What about the Activity (MDA-MB-231 [22]) of the same molecule?
A: 27.25%

Q: And the Activity (MDA-MB-231 [23])?
A: 4.87%

Q: And the Activity (MDA-MB-231 [24])?
A: 4.31%

Q: And the Activity (MDA-MB-231 [25])?
A: 3.55%

Q: And the Activity (MDA-MB-231 [26])?
A: 2.99%

Q: And the Activity (MDA-MB-231 [27])?
A: 3.38%

Source: ChEMBL document CHEMBL1629485, “Lead identification of conformationally restricted β-lactam type combretastatin analogues: synthesis, antiproliferative activity and tubulin targeting effects” (Eur J Med Chem, 2010)
